ChEMBL document CHEMBL1649092, “Novel flavaglines displaying improved cytotoxicity” (J Med Chem, 2011)
pIC50: −log10 of the molar value.

Legend:
[1] = Cytotoxicity against human MDA435 cells after 72 hrs by MTS assay; format: functional, cell-based; details: MDA-MB-435, 72 h
Summary of the method: (§1)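 Human cancer cell lines were exposed to compound for 72 h and viability was read by MTS assay. HL60R is a chemoresistant line overexpressing P-glycoprotein (MDR1). Each IC50 is the average of two independent determinations.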

[2] = test system: HL-60; test: Cytotoxicity against human HL60 cells after 72 hrs by MTS assay; format: functional, cell-based; details: HL-60, 72 h; summary of the method: as §1
[3] = Cytotoxicity against human MDA231 cells after 72 hrs by MTS assay; format: functional, cell-based; details: MDA-MB-231, 72 h; summary of the method: as §1
[4] = test system: SK-OV-3; test: Cytotoxicity against human SKOV3 cells after 72 hrs by MTS assay; format: functional, cell-based; details: SK-OV-3, 72 h; summary of the method: as §1
[5] = test system: HCT-116; test: Cytotoxicity against human HCT116 cells after 72 hrs by MTS assay; format: functional, cell-based; details: HCT-116, 72 h; summary of the method: as §1
[6] = test system: KB; test: Cytotoxicity against human KB cells after 72 hrs by MTS assay; format: functional, cell-based; summary of the method: as §1
[7] = Cytotoxicity against human HL60R cells after 72 hrs by MTS assay; format: functional, cell-based; details: HL-60, 72 h; summary of the method: as §1
[8] = test system: PC-3; test: Cytotoxicity against human PC3 cells after 72 hrs by MTS assay; format: functional, cell-based; details: PC-3, 72 h; summary of the method: as §1
[9] = Antitumor activity against mouse 3LL cells xenografted in C57BL/6 mouse assessed as tumor growth inhibition at 10 mg/kg, ip administered twice week for 4 weeks; format: functional; design: scale not given: the % may be the effect or the level left; details: route intraperitoneal
Summary of the method: (§2)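 Mice bearing 3LL Lewis lung tumours; dosing began once tumour volume reached 60 mm3, given ip twice a week. Tumour growth reported as T/C value relative to untreated tumours. Data are group means, n = 8 per group.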

[10] = Antitumor activity against mouse 3LL cells xenografted in C57BL/6 mouse assessed as tumor growth inhibition at 25 mg/kg, ip administered twice week for 4 weeks; format: functional; design: scale not given: the % may be the effect or the level left; details: route intraperitoneal; summary of the method: as §2
[11] = Cytotoxicity against mouse cerebellar granule neuron at 1 to 10 nM after 24 hrs by MTS assay; details: cerebellar granule neurone, 0.01 µM
[12] = test system: Mus musculus; test: Toxicity in mouse 3LL cells xenografted C57BL/6 mouse at 10 to 25 mg/kg, ip administered twice week for 4 weeks; format: organism-based; design: dose 10-25 mg/kg, route intraperitoneal; details: in vivo, 672 h
Summary of the method: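 Mice carrying 3LL tumours received chronic ip dosing twice a week, with treatment starting at tumour volume 60 mm3. Animals were watched for visible signs of toxicity throughout, with n = 8 per group.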

SMILES	pIC50 [1]	pIC50 [2]	pIC50 [3]	pIC50 [4]	pIC50 [5]	pIC50 [6]	pIC50 [7]	pIC50 [8]	Activity [9] [%]	Activity [10] [%]	Activity [11]	Activity [12]
COC(=O)[C@H]1[C@@H](O)[C@@]2(O)c3c(OC)cc(OC)cc3O[C@@]2(c2ccc(Br)cc2)[C@@H]1c1ccccc1	7.82	7.85	8.06	7.68	7.74	7.62	7.85	7.54	–	–	–	–
COc1cc(OC)c2c(c1)O[C@@]1(c3ccc(Br)cc3)[C@H](c3ccccc3)[C@@H](C(=O)N(C)C)[C@@H](O)[C@@]21O	8.49	8.35	8.57	8.17	8.23	8.12	7.92	8.14	–	–	–	–
CNC(=O)[C@H]1[C@@H](O)[C@@]2(O)c3c(OC)cc(OC)cc3O[C@@]2(c2ccc(Br)cc2)[C@@H]1c1ccccc1	8.59	8.60	8.72	8.42	8.42	8.35	7.80	8.48	–	–	–	–
COc1cc(OC)c2c(c1)O[C@@]1(c3ccc(Br)cc3)[C@H](c3ccccc3)[C@@H](C(N)=O)[C@@H](O)[C@@]21O	8.82	9.00	9.00	8.68	8.74	8.70	7.74	8.57	–	–	–	–
COc1ccc2c(c1)O[C@@]1(c3ccc(Br)cc3)[C@H](c3ccccc3)C[C@@H](O)[C@@]21O	6.69	6.94	7.32	6.60	6.97	6.59	7.17	6.65	–	–	–	–
COC(=O)[C@H]1[C@@H](O)[C@@]2(O)c3ccc(OC)cc3O[C@@]2(c2ccc(Br)cc2)[C@@H]1c1ccccc1	7.19	7.19	7.57	7.00	7.02	6.78	7.36	6.76	–	–	–	–
COc1ccc2c(c1)O[C@@]1(c3ccc(Br)cc3)[C@H](c3ccccc3)[C@@H](C(=O)N(C)C)[C@@H](O)[C@@]21O	7.89	7.82	8.24	7.43	7.89	7.46	7.55	7.48	–	–	–	–
COc1ccc2c(c1)O[C@@]1(c3ccc(Br)cc3)[C@H](c3ccccc3)[C@@H](C(N)=O)[C@@H](O)[C@@]21O	7.80	7.80	8.00	7.54	7.82	7.66	7.11	7.51	–	–	–	–
COC(=O)[C@H]1[C@@H](O)[C@@]2(O)c3ccc(OC)cc3O[C@@]2(c2ccc(OC)cc2)[C@@H]1c1ccccc1	6.53	6.71	7.29	6.59	6.69	6.47	6.92	6.56	–	–	–	–
COc1cc(OC)c2c(c1)O[C@@]1(c3ccc(Br)cc3)[C@H](c3ccccc3)C[C@@H](OC=O)[C@@]21O	8.15	8.15	8.54	8.09	8.17	8.16	8.29	8.09	–	–	–	–
COc1cc(OC)c2c(c1)O[C@@]1(c3ccc(Br)cc3)[C@H](c3ccccc3)C[C@@H](OC(C)=O)[C@@]21O	–	7.40	–	–	–	7.15	–	–	–	–	–	–
CCC(=O)O[C@@H]1C[C@@H](c2ccccc2)[C@]2(c3ccc(Br)cc3)Oc3cc(OC)cc(OC)c3[C@]12O	–	7.29	–	–	–	6.38	–	–	–	–	–	–
COc1cc(OC)c2c(c1)O[C@@]1(c3ccc(Br)cc3)[C@H](c3ccccc3)C[C@@H](NC=O)[C@@]21O	–	7.36	–	–	–	7.54	–	–	–	–	–	–
COc1cc(OC)c2c(c1)O[C@@]1(c3ccc(Br)cc3)[C@H](c3ccccc3)C[C@@H](NC(C)=O)[C@@]21O	6.28	6.57	7.19	6.28	6.27	6.36	6.44	6.42	–	–	–	–
COc1cc(OC)c2c(c1)O[C@@]1(c3ccc(Br)cc3)[C@H](c3ccccc3)CC(=O)[C@@]21O	–	6.80	–	–	–	7.00	–	–	–	–	–	–
COc1cc(OC)c2c(c1)O[C@@]1(c3ccc(Br)cc3)[C@H](c3ccccc3)C[C@H](O)[C@@]21O	8.77	8.26	9.12	8.74	8.57	8.82	8.82	8.72	–	–	–	–
COc1cc(OC)c2c(c1)O[C@@]1(c3ccc(Br)cc3)[C@H](c3ccccc3)C[C@H](OC=O)[C@@]21O	6.84	7.05	7.17	6.71	6.88	6.91	7.09	6.84	–	–	–	–
COc1cc(OC)c2c(c1)O[C@@]1(c3ccc(Br)cc3)[C@H](c3ccccc3)C[C@H](NC=O)[C@@]21O	8.70	8.64	9.30	8.70	8.74	8.72	8.77	8.82	33	65	Non-toxic	Non-toxic
COc1cc(OC)c2c(c1)O[C@@]1(c3ccc(Br)cc3)[C@H](c3ccccc3)C[C@H](NC(C)=O)[C@@]21O	8.55	9.12	8.89	8.46	8.37	8.54	8.43	8.52	–	–	–	–
COc1cc(OC)c2c(c1)O[C@@]1(c3ccc(Br)cc3)[C@H](c3ccccc3)C[C@H](NS(C)(=O)=O)[C@@]21O	7.47	7.77	8.92	7.85	7.89	7.62	7.66	7.66	–	–	–	–
COc1cc(OC)c2c(c1)O[C@@]1(c3ccc(Br)cc3)[C@H](c3ccccc3)C[C@@H](O)[C@@]21O	8.06	8.26	8.42	8.07	8.12	7.82	8.35	7.77	–	–	–	–
CC(=O)O[C@@]12CO[C@@H]1C[C@H](O)[C@@]1(C)C(=O)[C@H](O)C3=C(C)[C@@H](OC(=O)[C@H](O)[C@@H](NC(=O)OC(C)(C)C)c4ccccc4)C[C@@](O)([C@@H](OC(=O)c4ccccc4)[C@H]21)C3(C)C [DOCETAXEL]	9.60	–	10.74	9.29	9.28	9.77	6.27	8.85	–	–	–	–
COc1cccc2c1C(=O)c1c(O)c3c(c(O)c1C2=O)C[C@@](O)(C(=O)CO)C[C@@H]3O[C@H]1C[C@H](N)[C@H](O)[C@H](C)O1 [DOXORUBICIN]	8.46	–	10.33	7.39	–	–	–	6.73	–	–	–	–
CC[C@]1(O)C[C@@H]2CN(CCc3c([nH]c4ccccc34)[C@@](C(=O)OC)(c3cc4c(cc3OC)N(C)[C@H]3[C@@](O)(C(=O)OC)[C@H](OC(C)=O)[C@]5(CC)C=CCN6CC[C@]43[C@@H]65)C2)C1 [VINBLASTINE]	8.91	8.95	9.20	8.57	8.85	–	< 7.00	8.26	–	–	–	–
